Source: ChEMBL document CHEMBL1152987, “Emergence of the quinolone resistance-mediating gene aac(6')-Ib-cr in extended-spectrum-beta-lactamase-producing Klebsiella isolates collected in Slovenia between 2000 and 2005” (2007)

What was measured:
Assay type in all cases: functional
[1] = tested on: Klebsiella; assay: Antimicrobial activity against extended-spectrum-beta-lactamase-producing Klebsiella transconjugant TK17 isolate expressing quinolone resistance-mediating gene aac(6')-Ib-cr by Etest
Method in brief: (§1)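 Transconjugants came from broth-free matings of Klebsiella donors with E. coli J53 Azr on brain heart infusion agar. Selection was for 24 h at 37°C on LB agar with sodium azide 150 μg/ml plus ampicillin 100, tetracycline 10, trimethoprim 25 or chloramphenicol 30 μg/ml, then replica plating ± ciprofloxacin 0.01 μg/ml. MICs were read by Etest per the manufacturer's instructions.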

[2] = tested on: Klebsiella; assay: Antimicrobial activity against extended-spectrum-beta-lactamase-producing Klebsiella transconjugant TK25 isolate expressing quinolone resistance-mediating gene aac(6')-Ib-cr by Etest; method in brief: as §1
[3] = tested on: Klebsiella; assay: Antimicrobial activity against extended-spectrum-beta-lactamase-producing Klebsiella transconjugant TK18 isolate expressing quinolone resistance-mediating gene aac(6')-Ib-cr by Etest; method in brief: as §1
[4] = tested on: Klebsiella; assay: Antimicrobial activity against extended-spectrum-beta-lactamase-producing Klebsiella transconjugant TK1 isolate expressing quinolone resistance-mediating gene aac(6')-Ib-cr by Etest; method in brief: as §1
[5] = tested on: Klebsiella; assay: Antimicrobial activity against extended-spectrum-beta-lactamase-producing Klebsiella transconjugant TK23 isolate expressing quinolone resistance-mediating gene aac(6')-Ib-cr by Etest; method in brief: as §1
[6] = tested on: Klebsiella; assay: Antimicrobial activity against extended-spectrum-beta-lactamase-producing Klebsiella transconjugant TK13 isolate expressing quinolone resistance-mediating gene aac(6')-Ib-cr by Etest; method in brief: as §1
[7] = tested on: Klebsiella; assay: Antimicrobial activity against extended-spectrum-beta-lactamase-producing Klebsiella transconjugant TK6 isolate expressing quinolone resistance-mediating gene aac(6')-Ib-cr by Etest; method in brief: as §1
[8] = tested on: Klebsiella; assay: Antimicrobial activity against extended-spectrum-beta-lactamase-producing Klebsiella transconjugant TK7 isolate expressing quinolone resistance-mediating gene aac(6')-Ib-cr by Etest; method in brief: as §1
[9] = tested on: Klebsiella; assay: Antimicrobial activity against extended-spectrum-beta-lactamase-producing Klebsiella transconjugant TK19 isolate expressing quinolone resistance-mediating gene aac(6')-Ib-cr by Etest; method in brief: as §1
[10] = tested on: Klebsiella; assay: Antimicrobial activity against extended-spectrum-beta-lactamase-producing Klebsiella transconjugant TK10 isolate expressing quinolone resistance-mediating gene aac(6')-Ib-cr by Etest; method in brief: as §1
[11] = tested on: Klebsiella; assay: Antimicrobial activity against extended-spectrum-beta-lactamase-producing Klebsiella transconjugant TK11 isolate expressing quinolone resistance-mediating gene aac(6')-Ib-cr by Etest; method in brief: as §1
[12] = tested on: Klebsiella; assay: Antimicrobial activity against extended-spectrum-beta-lactamase-producing Klebsiella transconjugant TK21 isolate expressing quinolone resistance-mediating gene aac(6')-Ib-cr by Etest; method in brief: as §1
[13] = tested on: Klebsiella; assay: Antimicrobial activity against extended-spectrum-beta-lactamase-producing Klebsiella transconjugant TK22 isolate expressing quinolone resistance-mediating gene aac(6')-Ib-cr by Etest; method in brief: as §1
[14] = tested on: Klebsiella; assay: Antimicrobial activity against extended-spectrum-beta-lactamase-producing Klebsiella transconjugant TK12 isolate expressing quinolone resistance-mediating gene aac(6')-Ib-cr by Etest; method in brief: as §1
[15] = tested on: Klebsiella; assay: Antimicrobial activity against extended-spectrum-beta-lactamase-producing Klebsiella transconjugant TK9 isolate expressing quinolone resistance-mediating gene aac(6')-Ib-cr by Etest; method in brief: as §1
[16] = tested on: Klebsiella; assay: Antimicrobial activity against extended-spectrum-beta-lactamase-producing Klebsiella transconjugant TK2 isolate expressing quinolone resistance-mediating gene aac(6')-Ib-cr by Etest; method in brief: as §1
[17] = tested on: Klebsiella; assay: Antimicrobial activity against extended-spectrum-beta-lactamase-producing Klebsiella transconjugant TK24 isolate expressing quinolone resistance-mediating gene aac(6')-Ib-cr by Etest; method in brief: as §1
[18] = tested on: Klebsiella; assay: Antimicrobial activity against extended-spectrum-beta-lactamase-producing Klebsiella transconjugant TK4 isolate expressing quinolone resistance-mediating gene aac(6')-Ib-cr by Etest; method in brief: as §1
[19] = tested on: Klebsiella; assay: Antimicrobial activity against extended-spectrum-beta-lactamase-producing Klebsiella transconjugant TK16 isolate expressing quinolone resistance-mediating gene aac(6')-Ib-cr by Etest; method in brief: as §1
[20] = tested on: Klebsiella; assay: Antimicrobial activity against extended-spectrum-beta-lactamase-producing Klebsiella transconjugant TK3 isolate expressing quinolone resistance-mediating gene aac(6')-Ib-cr by Etest; method in brief: as §1
[21] = tested on: Klebsiella; assay: Antimicrobial activity against extended-spectrum-beta-lactamase-producing Klebsiella transconjugant TK14 isolate expressing quinolone resistance-mediating gene aac(6')-Ib-cr by Etest; method in brief: as §1
[22] = tested on: Klebsiella; assay: Antimicrobial activity against extended-spectrum-beta-lactamase-producing Klebsiella transconjugant TK5 isolate expressing quinolone resistance-mediating gene aac(6')-Ib-cr by Etest; method in brief: as §1
[23] = tested on: Klebsiella; assay: Antimicrobial activity against extended-spectrum-beta-lactamase-producing Klebsiella transconjugant TK20 isolate expressing quinolone resistance-mediating gene aac(6')-Ib-cr by Etest; method in brief: as §1
[24] = tested on: Klebsiella; assay: Antimicrobial activity against extended-spectrum-beta-lactamase-producing Klebsiella transconjugant TK8 isolate expressing quinolone resistance-mediating gene aac(6')-Ib-cr by Etest; method in brief: as §1
[25] = tested on: Klebsiella; assay: Antimicrobial activity against extended-spectrum-beta-lactamase-producing Klebsiella transconjugant TK15 isolate expressing quinolone resistance-mediating gene aac(6')-Ib-cr by Etest; method in brief: as §1

Measured: MIC

O=C(O)c1cn(C2CC2)c2cc(N3CCNCC3)c(F)cc2c1=O [CIPROFLOXACIN]
0.125 µg/mL: all assays above
